Tests used:
[1] = Protein binding in human plasma by ultracentrifugation; format: ADME, cell-free; settings: read-out: PPB (converted)
[2] = Selectivity for rabbit cathepsin K over human cathepsin B
Summary of the method: (§1)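 Counterscreens used human Cat B and Cat S. Selectivity is expressed against humanized rabbit Cat K.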

[3] = Inhibition of bone resorption in rabbit bone; format: functional, tissue-based, Oryctolagus cuniculus, Bone element
[4] = Inhibition of humanized rabbit cathepsin K Tyr61Asp and Val157Leu mutant; parameters: species or system Homo sapiens
[5] = Protein binding in rat plasma by ultracentrifugation; format: ADME, cell-free; settings: read-out: PPB (converted)
[6] = Protein binding in rabbit plasma by ultracentrifugation; format: ADME, cell-free, Oryctolagus cuniculus; settings: read-out: PPB (converted)
[7] = Selectivity for rabbit cathepsin K over human cathepsin S; summary of the method: as §1
[8] = Bone resorption shift, ratio of IC50 for inhibition of bone resorption in rabbit bone to IC50 for rabbit cathepsin K; format: functional, Oryctolagus cuniculus
Summary of the method: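 Bone resorption shift is the rabbit bone resorption IC50 divided by the rabbit Cat K IC50.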

[9] = biological target: T1, Cathepsin K (Oryctolagus cuniculus, UniProt P43236); experiment: Inhibition of rabbit cathepsin K
T1 sequence (P43236 whole entry): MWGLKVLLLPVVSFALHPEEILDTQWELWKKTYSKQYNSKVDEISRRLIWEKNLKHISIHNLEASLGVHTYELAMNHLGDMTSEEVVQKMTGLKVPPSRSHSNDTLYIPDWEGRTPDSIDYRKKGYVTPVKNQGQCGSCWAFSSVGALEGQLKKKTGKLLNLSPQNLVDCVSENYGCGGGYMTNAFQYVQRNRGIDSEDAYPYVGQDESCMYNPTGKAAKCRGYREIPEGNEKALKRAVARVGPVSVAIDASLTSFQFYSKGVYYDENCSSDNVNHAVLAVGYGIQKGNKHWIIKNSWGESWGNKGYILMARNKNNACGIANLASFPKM

[10] = Selectivity for rabbit cathepsin K over human cathepsin Z
[11] = Metabolic stability in po dosed rat assessed as drug recovery after 96 hrs; format: ADME, organism-based; settings: in vivo
Summary of the method: (§2)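 Radiolabeled compound was given orally to bile-cannulated rats. Radioactivity was recovered from bile, urine and feces over 96 h and expressed as percent of dosed radioactivity.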

[12] = Inhibition of bone resorption in rhesus monkey bone; format: functional, tissue-based, Macaca mulatta, Bone element
[13] = Selectivity for rabbit cathepsin K over human cathepsin C
[14] = Half life in dog at 5 mL/kg, po; format: ADME, organism-based, Canis lupus familiaris; settings: in vivo
Summary of the method: (§3)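 Oral suspensions were given to overnight-fasted animals in the morning, at 10 mL/kg in rats, 5 mL/kg in dogs and 1 mL/kg in monkeys. Intravenous dosing was 1 mL/kg in all species. Plasma was sampled at intervals and analyzed by LC-MS after protein precipitation with 1.5 volumes acetonitrile and centrifugation.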

[15] = tested on: Rhesus monkey; experiment: Inhibition of bone resorption in ovariectomized monkey model of osteoporosis assessed as reduction of urinary-N-telopeptide fragment level at 1 mg/kg administered once daily; parameters: scale not given: the % may be the effect or the level left
[16] = Cmax in ovariectomized monkey model of osteoporosis at 1 mg/kg, po qd for 1 week; format: ADME, organism-based, Macaca mulatta; parameters: dose 1 mg/kg, route oral; settings: female, rhesus monkey, in vivo
Summary of the method: (§4)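 Adult ovariectomized rhesus monkeys dosed orally once daily at 1 mpk for 1 week, dosing volume 1 mL/kg, fasted overnight before morning dosing. Plasma drug levels were taken on the final day of dosing and analyzed by LC-MS after protein precipitation with 1.5 volumes acetonitrile and centrifugation.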

[17] = tested on: Canis familiaris; experiment: Volume of distribution in dog at 5 mL/kg, po; format: ADME, organism-based, Canis lupus familiaris; settings: in vivo; summary of the method: as §3
[18] = Metabolic stability in po dosed rat bile assessed as drug recovery after 96 hrs; format: ADME, organism-based; settings: read-out: Stability; summary of the method: as §2
[19] = Metabolic stability in po dosed rat feces assessed as drug recovery after 96 hrs; format: ADME, organism-based; settings: faeces, read-out: Stability; summary of the method: as §2
[20] = Oral bioavailability in rhesus monkey at 1 mL/kg; format: ADME, organism-based, Macaca mulatta; settings: in vivo; summary of the method: as §3
[21] = Oral bioavailability in dog at 5 mL/kg; format: ADME, organism-based, Canis lupus familiaris; settings: in vivo; summary of the method: as §3
[22] = Selectivity for rabbit cathepsin K over human cathepsin H
[23] = tested on: Rhesus monkey; experiment: Inhibition of bone resorption in ovariectomized monkey model of osteoporosis assessed as reduction of urinary-N-telopeptide fragment level at 1 mg/kg, po qd for 1 week; format: functional, Macaca mulatta, Urine; parameters: scale not given: the % may be the effect or the level left
Summary of the method: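 Adult ovariectomized rhesus monkeys given drug or vehicle orally once daily at 1 mpk for 1 week. Bone resorption was followed by urinary N-telopeptide (NTx) normalized to creatinine (nM/mM), and the value is the mean reduction versus vehicle-treated animals.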

[24] = tested on: Rattus norvegicus; experiment: Metabolic stability in po dosed rat assessed as (1R,2R)-5,5-dichloro-N-(1-cyanocyclopropyl)-2-(4-(4-(methylsulfonyl)phenyl)-1H-pyrazol-3-yl)cyclohexanecarboxamide level after 96 hrs; format: ADME, organism-based; settings: in vivo
[25] = Selectivity for rabbit cathepsin K over human cathepsin F
[26] = Oral bioavailability in rat at 10 mL/kg; format: ADME, organism-based; settings: in vivo; summary of the method: as §3
[27] = Clearance in dog at 5 mL/kg, po; format: ADME, organism-based, Canis lupus familiaris; settings: in vivo; summary of the method: as §3
[28] = AUC in ovariectomized monkey model of osteoporosis at 1 mg/kg, po qd for 1 week; format: ADME, organism-based, Macaca mulatta; parameters: dose 1 mg/kg, route oral; settings: female, rhesus monkey, in vivo; summary of the method: as §4
[29] = tested on: Rattus norvegicus; experiment: Volume of distribution in rat at 10 mL/kg, po; format: ADME, organism-based; settings: in vivo; summary of the method: as §3
[30] = tested on: Rhesus monkey; experiment: Volume of distribution in rhesus monkey at 1 mL/kg, po; format: ADME, organism-based, Macaca mulatta; settings: in vivo; summary of the method: as §3
[31] = Metabolic stability in po dosed rat urine assessed as drug recovery after 96 hrs; format: ADME, organism-based; settings: read-out: Stability; summary of the method: as §2
[32] = Half life in rhesus monkey at 1 mL/kg, po; format: ADME, organism-based, Macaca mulatta; settings: in vivo; summary of the method: as §3
[33] = Clearance in rhesus monkey at 1 mL/kg, po; format: ADME, organism-based, Macaca mulatta; settings: in vivo; summary of the method: as §3
[34] = Selectivity for rabbit cathepsin K over human cathepsin V
[35] = Tmax in ovariectomized monkey model of osteoporosis at 1 mg/kg, po qd for 1 week; format: ADME, organism-based, Macaca mulatta; parameters: dose 1 mg/kg, route oral; settings: female, rhesus monkey, in vivo; summary of the method: as §4
[36] = Drug level in ovariectomized monkey model of osteoporosis at 1 mg/kg, po qd for 1 week measured after 24 hrs of last dose; format: ADME, organism-based, Macaca mulatta; parameters: dose 1 mg/kg, route oral; settings: female, rhesus monkey, in vivo, read-out: Drug uptake; summary of the method: as §4
[37] = Clearance in rat at 10 mL/kg, po; format: ADME, organism-based; settings: in vivo; summary of the method: as §3
[38] = Half life in rat at 10 mL/kg, po; format: ADME, organism-based; settings: in vivo; summary of the method: as §3
[39] = species on record: Homo sapiens; experiment: Inhibition of humanized rabbit cathepsin K Tyr61Asp and Val157Leu mutant in presence of 0.2 uM citrate buffer at 0.12 uM
Summary of the method: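 Reversibility test: a 1:1 mixture of humanized rabbit Cat K and inhibitor (0.12 µM) was preincubated 15 min, then diluted 500-fold into substrate-containing buffer (0.2 µM citrate). Recovery of enzyme activity was followed over time against a control incubation, giving a recovery half-time.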

| Selectivity ratio [2] | IC50 [3] [nM] | IC50 [4] [nM] | Selectivity ratio [7] | IC50 [9] [nM] | Selectivity ratio [10] | Selectivity ratio [13] | half-life [14] [h] | Vdss [17] [L/kg] | bioavailability [21] [%] | Selectivity ratio [22] | Selectivity ratio [25] | bioavailability [26] [%] | CL/F [27] [mL/min/kg] | Vdss [29] [L/kg] | Selectivity ratio [34] | CL/F [37] [mL/min/kg] | half-life [38] [h] | Compound | Ratio IC50 [8] | also measured |
| --- | --- | --- | --- | --- | --- | --- | --- | --- | --- | --- | --- | --- | --- | --- | --- | --- | --- | --- | --- | --- |
| > 36000 | 16 | 0.28 | 940 | – | – | – | – | – | – | – | – | – | – | – | – | – | – | CSc1ccc(-c2ccccc2[C@@H]2CCC(F)(F)C[C@H]2C(=O)NCC#N)cc1 | 53 | fraction unbound [1]: 0.15; fraction unbound [5]: 0.15; fraction unbound [6]: 0.15 |
| 9500 | 41 | 0.37 | 490 | 0.41 | – | – | – | – | – | – | – | – | – | – | – | – | – | CSc1ccc(-c2cn(C)nc2[C@@H]2CCC(F)(F)C[C@H]2C(=O)NCC#N)cc1 (racemic) | 100 | – |

More lines, now with the values behind:

| Compound | Selectivity ratio [2] | IC50 [3] [nM] | IC50 [4] [nM] | Selectivity ratio [7] | IC50 [9] [nM] | Selectivity ratio [10] | Selectivity ratio [13] | half-life [14] [h] | Vdss [17] [L/kg] | bioavailability [21] [%] | Selectivity ratio [22] | Selectivity ratio [25] | bioavailability [26] [%] | CL/F [27] [mL/min/kg] | Vdss [29] [L/kg] | Selectivity ratio [34] | CL/F [37] [mL/min/kg] | half-life [38] [h] | Ratio IC50 [8] | also measured |
| --- | --- | --- | --- | --- | --- | --- | --- | --- | --- | --- | --- | --- | --- | --- | --- | --- | --- | --- | --- | --- |
| CS(=O)(=O)c1ccc(-c2cn(CC(F)(F)F)nc2[C@@H]2CCC(Cl)(Cl)C[C@H]2C(=O)NC2(C#N)CC2)cc1 | > 16000 | 50 | 0.62 | 4300 | 6.1 | 1700 | 6000 | 34 | 2.1 | 60 | > 140000 | 110 | 105 | 1.4 | 2.8 | 1100 | 7.8 | 4.4 | 8 | dose excreted at 96 h [11]: 92%; IC50 [12]: 2 nM; Activity [15]: 76%; Cmax [16]: 400 nM; dose excreted at 96 h [18]: 16%; dose excreted at 96 h [19]: 58%; bioavailability [20]: 104%; Activity [23]: 72%; Activity [24]: 0.1%; AUC at 168 h [28]: 4.2 µM·h; Vdss [30]: 3.4 L/kg; dose excreted at 96 h [31]: 18%; half-life [32]: 13 h; CL/F [33]: 5 mL/min/kg; Tmax [35]: 4 h; concentration at 24 h [36]: 80 nM; inhibition [39]: > 99% |
| CS(=O)(=O)c1ccc(-c2cn(CC(F)(F)F)nc2[C@@H]2CCC(F)(F)C[C@H]2C(=O)NC2(C#N)CC2)cc1 | > 14000 | 51 | 0.69 | 7100 | 9.3 | 1700 | 6000 | 7.8 | 1.2 | 31 | > 140000 | 110 | 25 | 1.8 | 3.2 | 1100 | 14 | 4.4 | 6 | – |
| CS(=O)(=O)c1ccc(-c2c[nH]nc2[C@@H]2CCC(F)(F)C[C@H]2C(=O)NC2(C#N)CC2)cc1 | 2900 | 120 | 1.8 | 2300 | 18.6 | – | – | – | – | – | – | – | – | – | – | – | – | – | 7 | – |
| Cn1cc(-c2ccc(S(C)(=O)=O)cc2)c([C@@H]2CCC(F)(F)C[C@H]2C(=O)NC2(C#N)CC2)n1 | 4400 | 35 | 0.81 | 1200 | 4.5 | – | – | – | – | – | – | – | – | – | – | – | – | – | 8 | – |
